The values that follow come from ChEMBL document CHEMBL1122273, “5-sulfamoylorthanilic acids, a sulfonamide series with salidiuretic activity” (J Med Chem, 1983).

The nature of experiment [1]: It is the ratio, measured as saluretic activity in the dog as concentration of Na+ in urinary excretion (dose 1.56 mg/Kg, po) to that of K. The format is functional, Urine. The gist of the method:
(§1)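 Trained male beagles, fasted 24 h with tap water ad libitum. Bladder emptied by catheter, then 20 mL/kg tap water by stomach tube, with 4 mL/kg water at each hourly catheterization up to 8 h. The first 2 h of urine served as control. Oral dosing came after the second catheterization, and 1–6 h urine was pooled. Na⁺ and K⁺ were measured by flame photometry, Cl⁻ argentometrically, in mequiv/kg.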

Experiment [2] relates to Canis familiaris. As to the kind of experiment: urinary excretion collected at 1-24 hr time after oral administration in dog (four animals per dose) dosed at 0.39 mg/kg.
Experiment [3] relates to Canis familiaris. As to the kind of experiment: Saluretic activity in the dog measured as concentration of K+ in urinary excretion (2 animals/dose) at (dose 0.025 mg/Kg, perorally). The format is functional, Canis lupus familiaris, Urine. The gist of the method:
(§2)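 Male beagles trained to the procedures, food withdrawn 24 h before, tap water ad libitum. Bladder emptied by catheter, then 20 mL/kg tap water by stomach tube, plus 4 mL/kg orally at each hourly catheterization up to 8 h. The first 2 h of urine served as control. Compound given orally after the second catheterization. Urine from 1–6 h post-dose pooled; Na⁺ and K⁺ by flame photometry, Cl⁻ argentometrically, in mequiv/kg.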

In experiment [4] the test system is Canis familiaris. As to the kind of experiment: urinary excretion collected at 7-24 hr time after oral administration in dog (four animals per dose) dosed at 3.12 mg/kg. The format is functional, Canis lupus familiaris, Urine.
The test system of experiment [5] is Canis familiaris. As to the kind of experiment: Diuretic activity in the dog (2 animals/dose) at (dose 0.025 mg/Kg), when administered perorally. The format is functional, Canis lupus familiaris, Urine. The method in brief: as §1
Experiment [6] relates to Canis familiaris. Nature of the experiment: Saluretic activity in the dog measured as concentration of Cl - in urinary excretion (2 animals/dose) at (dose 12.5 mg/Kg, perorally). The format is functional, Canis lupus familiaris, Urine. The gist of the method:
as §2

Experiment [7] concerns Canis familiaris. As to the kind of experiment: sodium excretion collected at 1-24 hr time after oral administration in dog (four animals per dose) at dose 1.56 mg/kg. It is filed as functional, Canis lupus familiaris. The gist of the method: (§3)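 Trained male beagles, four per dose, fasted 24 h with tap water ad libitum. After bladder emptying, given 20 mL/kg tap water by stomach tube, then 4 mL/kg at each hourly catheterization; 2 h control collection, then oral dosing. Urine volume and Na⁺ (flame photometry) reported for 1–6, 7–24 and 1–24 h post-dose periods.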

Experiment [8] in a line: It is the ratio, measured as saluretic activity in the dog as concentration of Cl- in urinary excretion (dose 12.5 mg/kg, p.o.) to that of (Na+)+(K+). The format is functional, Urine. As to conditions: route oral. The method in brief:
as §1

The subject of experiment [9] is Canis familiaris. As to the kind of experiment: Urinary excretion collected at 1-6 hr time after oral administration in dog (four animals per dose) at dose 0.39 mg/kg. The format is functional, Canis lupus familiaris, Urine. The gist of the method: as §3
For experiment [10], the system named is Canis familiaris. As to the kind of experiment: sodium excretion collected at 1-6 hr time after oral administration in dog (four animals per dose) at dose 0.39 mg/kg. The format is functional, Canis lupus familiaris. The method in brief: as §3
Experiment [11] deals with Canis familiaris. Nature of the experiment: Urinary excretion collected at 1-24 hr time after oral administration in dog (four animals per dose) at dose 0.39 mg/kg. The format is functional, Canis lupus familiaris, Urine. The method in brief: as §3
Experiment [12] concerns Canis familiaris. Nature of the experiment: sodium excretion collected at 7-24 hr time after oral administration in dog (four animals per dose) at dose 0.39 mg/kg. The format is functional, Canis lupus familiaris. The method in brief: as §3
Experiment [13] concerns Canis familiaris. As to the kind of experiment: Saluretic activity in the dog measured as concentration of Na+ in urinary excretion (2 animals/dose) at a dose of 0.1 mg/Kg, perorally. The format is functional, Canis lupus familiaris, Urine. The method in brief:
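Male beagles trained to rest on a table and to accept stomach tube and catheter. Food withdrawn 24 h before, tap water ad libitum. Bladder emptied by catheter, then 20 mL/kg tap water by stomach tube. Catheterized hourly up to 8 h with 4 mL/kg water orally each time; first 2 h urine served as control. Oral dosing after second catheterization. Pooled 1–6 h urine; Na⁺/K⁺ by flame photometry, Cl⁻ argentometrically.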

Turning to `CN(c1ccccc1)c1cc(NCc2ccco2)c(S(=O)(=O)[O-])cc1S(N)(=O)=O.[Na+]`, in experiment [1], the Ratio was found to be 4.9. Besides, the Urinary excretion turned out to be 95.7 mL/kg in the experiment on Canis familiaris [2] and 40.8 mL/kg with Canis familiaris [4]. For the same compound, the Saluretic activity with Canis familiaris [3] stood at 0.2 m equiv 6hr-1 kg-1. Also, the Diuretic activity in the experiment on Canis familiaris [5] was found to be 33.3 ml kg-1 6hr-1.

In the experiment with Canis familiaris [6], `NS(=O)(=O)c1cc(S(=O)(=O)[O-])c(NCc2ccco2)cc1Oc1ccccc1.[Na+]` gave a Saldiuretic activity of 7.13 m equiv 6hr-1 kg-1. The Na+ excretion turned out to be 5.4 mequiv kg-1 in the experiment on Canis familiaris [7], 1.57 mequiv kg-1 in the experiment with Canis familiaris [10] and 0.47 mequiv kg-1 with Canis familiaris [12]. The Ratio in experiment [8] is recorded as 0.95. Besides, the Urinary excretion was determined as 41.6 mL/kg with Canis familiaris [9] and 50.9 mL/kg with Canis familiaris [11]. The compound also had a Saluretic activity in the experiment on Canis familiaris [13] of 0.18 m equiv 5hr-1 kg-1.
